# ChEMBL document CHEMBL3817843, “Understanding Oxadiazolothiazinone Biological Properties: Negative Inotropic Activity versus Cytochrome P450-Mediated Metabolism” (J Med Chem, 2016)
# Assays:
# Left cardiac atrium [1] = experiment: Negative inotropic activity in potassium depolarized guinea pig left atrium assessed as reduction in developed tension after 30 mins; format: functional; conditions: Cavia porcellus, 0.5 h
# Method in brief: (§1)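 Guinea pig left atria electrically driven at 1 Hz. EC50 taken from log concentration−response curves by Litchfield and Wilcoxon probit analysis, n = 6−7. Not calculated when the maximum effect was below 50%.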
# Right cardiac atrium [2] = experiment: Negative chronotropic activity in potassium depolarized guinea pig right atrium assessed as reduction in atrial rate at 10^-4 M after 30 mins; format: functional, Cavia porcellus; set-up: scale not given: the % may be the effect or the level left
# Left cardiac atrium [3] = experiment: Negative inotropic activity in potassium depolarized guinea pig left atrium assessed as reduction in developed tension at 10^-4 M after 30 mins; format: functional, Cavia porcellus; set-up: scale not given: the % may be the effect or the level left
# Aorta [4] = experiment: Vasorelaxant activity in potassium depolarized guinea pig aorta assessed as inhibition of calcium-induced contraction at 10^-4 M after 30 mins; format: functional, Cavia porcellus; set-up: scale not given: the % may be the effect or the level left
# Method in brief: (§2)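 Guinea pig aortic strips depolarized with K+ (80 mM). Calcium-induced contraction measured; inhibition expressed as percent change from control, n = 3−5.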
# Right cardiac atrium [5] = experiment: Negative chronotropic activity in potassium depolarized guinea pig right atrium assessed as reduction in atrial rate at 50 uM after 30 mins; format: functional, Cavia porcellus; set-up: scale not given: the % may be the effect or the level left
# Left cardiac atrium [6] = experiment: Negative inotropic activity in potassium depolarized guinea pig left atrium assessed as reduction in developed tension at 50 uM after 30 mins; format: functional, Cavia porcellus; set-up: scale not given: the % may be the effect or the level left
# Left cardiac atrium [7] = experiment: Negative inotropic activity in potassium depolarized guinea pig left atrium assessed as reduction in developed tension at 5 uM after 30 mins; format: functional, Cavia porcellus; set-up: scale not given: the % may be the effect or the level left
# Right cardiac atrium [8] = experiment: Negative chronotropic activity in potassium depolarized guinea pig right atrium assessed as reduction in atrial rate at 10^-5 M after 30 mins; format: functional, Cavia porcellus; set-up: scale not given: the % may be the effect or the level left
# Cytochrome P450 1A2 = biological target: T1, Cytochrome P450 1A2 (Homo sapiens, UniProt P05177); experiment: Inhibition of CYP1A2 in human liver microsomes using phenacetin as substrate after 30 mins by LC-MS analysis
# T1 sequence (P05177 whole entry): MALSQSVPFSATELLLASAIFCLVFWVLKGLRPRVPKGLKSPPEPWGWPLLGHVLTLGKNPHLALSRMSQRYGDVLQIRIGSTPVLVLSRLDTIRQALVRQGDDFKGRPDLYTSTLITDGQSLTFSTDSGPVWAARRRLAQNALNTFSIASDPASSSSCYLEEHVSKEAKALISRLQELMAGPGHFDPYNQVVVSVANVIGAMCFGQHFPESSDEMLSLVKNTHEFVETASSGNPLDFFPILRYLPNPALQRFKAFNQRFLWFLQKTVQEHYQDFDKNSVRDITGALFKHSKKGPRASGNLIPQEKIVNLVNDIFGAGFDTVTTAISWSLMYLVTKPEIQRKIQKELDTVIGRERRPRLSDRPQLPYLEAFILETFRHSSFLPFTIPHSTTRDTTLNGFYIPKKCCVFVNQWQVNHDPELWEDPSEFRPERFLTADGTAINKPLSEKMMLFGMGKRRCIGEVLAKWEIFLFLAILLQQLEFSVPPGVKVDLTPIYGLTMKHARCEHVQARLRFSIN
# Liver microsome = experiment: Stability in human liver microsomes at 1 uM after 2 to 60 mins by LC-MS analysis in absence of NADPH
# Cytochrome P450 2C19 = Cytochrome P450 2C19 (Homo sapiens, UniProt P33261); experiment: Inhibition of CYP2C19 in human liver microsomes using (S)-mephenytoin as substrate after 40 mins by LC-MS analysis
# Cytochrome P450 2C19, sequence (P33261 whole entry): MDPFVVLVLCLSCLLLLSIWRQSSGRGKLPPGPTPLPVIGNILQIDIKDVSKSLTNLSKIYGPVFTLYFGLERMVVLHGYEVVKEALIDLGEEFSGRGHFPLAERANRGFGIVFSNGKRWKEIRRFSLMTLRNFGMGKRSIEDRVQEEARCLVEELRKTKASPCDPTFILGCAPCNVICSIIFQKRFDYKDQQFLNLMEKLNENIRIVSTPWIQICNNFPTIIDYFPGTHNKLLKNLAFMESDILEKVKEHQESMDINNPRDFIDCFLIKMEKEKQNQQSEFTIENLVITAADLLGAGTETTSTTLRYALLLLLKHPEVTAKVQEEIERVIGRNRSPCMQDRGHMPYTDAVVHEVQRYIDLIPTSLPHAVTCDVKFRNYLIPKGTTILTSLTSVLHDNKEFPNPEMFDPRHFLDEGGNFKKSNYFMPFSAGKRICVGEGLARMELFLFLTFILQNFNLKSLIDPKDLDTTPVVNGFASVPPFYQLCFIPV
# Cytochrome P450 3A4 [9] = biological target: T2, Cytochrome P450 3A4 (Homo sapiens, UniProt P08684); experiment: Inhibition of CYP3A4 in human liver microsomes using testosterone as substrate after 5 mins by LC-MS analysis
# T2 sequence (P08684 whole entry): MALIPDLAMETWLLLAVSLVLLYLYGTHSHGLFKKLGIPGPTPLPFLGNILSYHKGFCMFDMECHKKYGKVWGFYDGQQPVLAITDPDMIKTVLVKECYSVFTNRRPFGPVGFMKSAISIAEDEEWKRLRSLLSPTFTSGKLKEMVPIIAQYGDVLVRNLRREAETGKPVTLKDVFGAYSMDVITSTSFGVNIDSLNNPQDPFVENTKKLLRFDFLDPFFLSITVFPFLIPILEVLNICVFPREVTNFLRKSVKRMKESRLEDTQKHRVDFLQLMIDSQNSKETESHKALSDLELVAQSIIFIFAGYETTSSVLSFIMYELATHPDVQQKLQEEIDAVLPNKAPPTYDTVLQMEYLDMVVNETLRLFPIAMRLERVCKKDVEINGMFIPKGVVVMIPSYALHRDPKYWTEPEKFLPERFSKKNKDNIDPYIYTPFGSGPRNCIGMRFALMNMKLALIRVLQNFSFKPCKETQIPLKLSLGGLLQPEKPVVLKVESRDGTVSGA
# in vitro = conditions: human, liver microsomes
# [10] = Half life in human liver microsomes assessed as CYP-mediated compound degradation at 1 uM by LC-MS analysis
# Cytochrome P450 2C9 = Cytochrome P450 2C9 (Homo sapiens, UniProt P11712); experiment: Inhibition of CYP2C9 in human liver microsomes using tolbutamide as substrate after 20 mins by LC-MS analysis
# Cytochrome P450 2C9, sequence (P11712 whole entry): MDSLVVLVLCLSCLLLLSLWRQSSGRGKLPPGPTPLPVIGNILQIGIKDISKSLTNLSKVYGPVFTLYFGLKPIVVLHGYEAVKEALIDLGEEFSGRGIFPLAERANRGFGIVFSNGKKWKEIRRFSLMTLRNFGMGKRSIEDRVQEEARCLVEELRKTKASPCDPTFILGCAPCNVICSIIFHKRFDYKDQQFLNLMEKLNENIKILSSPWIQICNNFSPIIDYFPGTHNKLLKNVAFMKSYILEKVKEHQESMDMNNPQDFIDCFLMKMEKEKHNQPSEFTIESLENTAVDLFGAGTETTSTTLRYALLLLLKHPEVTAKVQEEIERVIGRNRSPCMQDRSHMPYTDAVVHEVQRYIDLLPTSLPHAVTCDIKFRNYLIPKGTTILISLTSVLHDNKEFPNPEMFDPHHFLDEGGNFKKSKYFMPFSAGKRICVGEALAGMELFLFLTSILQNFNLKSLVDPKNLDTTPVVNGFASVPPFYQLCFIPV
# Cytochrome P450 2D6 = Cytochrome P450 2D6 (Homo sapiens, UniProt P10635); experiment: Inhibition of CYP2D6 in human liver microsomes using dextromethorphan as substrate after 10 mins by LC-MS analysis
# Cytochrome P450 2D6, sequence (P10635 whole entry): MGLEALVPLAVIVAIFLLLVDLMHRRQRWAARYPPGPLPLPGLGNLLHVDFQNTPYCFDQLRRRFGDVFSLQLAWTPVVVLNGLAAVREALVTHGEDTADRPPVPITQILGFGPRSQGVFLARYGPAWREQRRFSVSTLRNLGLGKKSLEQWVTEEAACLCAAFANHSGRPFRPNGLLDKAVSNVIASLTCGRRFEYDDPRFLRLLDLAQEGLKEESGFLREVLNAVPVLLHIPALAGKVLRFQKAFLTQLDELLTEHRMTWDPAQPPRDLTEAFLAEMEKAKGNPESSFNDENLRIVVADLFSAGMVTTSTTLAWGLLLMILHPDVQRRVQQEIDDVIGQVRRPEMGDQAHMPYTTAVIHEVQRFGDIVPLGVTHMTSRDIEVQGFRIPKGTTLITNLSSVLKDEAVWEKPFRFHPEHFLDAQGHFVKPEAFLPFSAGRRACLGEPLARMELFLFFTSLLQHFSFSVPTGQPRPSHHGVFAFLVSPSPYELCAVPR
# Cytochrome P450 3A4 [11] = biological target: T2, Cytochrome P450 3A4; experiment: Inhibition of CYP3A4 in human liver microsomes using midazolam as substrate after 4 mins by LC-MS analysis
# Aorta [12] = experiment: Vasorelaxant activity in potassium depolarized guinea pig aorta assessed as inhibition of calcium-induced contraction at 50 uM after 30 mins; format: functional, Cavia porcellus; set-up: scale not given: the % may be the effect or the level left; method in brief: as §2
# [13] = Relaxant activity in potassium depolarized guinea pig ileum longitudinal smooth muscle assessed as inhibition of calcium-induced contraction at 10^-4 M after 30 mins; format: functional, Cavia porcellus; set-up: scale not given: the % may be the effect or the level left
# Left cardiac atrium [14] = experiment: Negative inotropic activity in potassium depolarized guinea pig left atrium assessed as reduction in developed tension at 10^-5 M after 30 mins; format: functional, Cavia porcellus; set-up: scale not given: the % may be the effect or the level left
# [15] = Relaxant activity in potassium depolarized guinea pig ileum longitudinal smooth muscle assessed as inhibition of calcium-induced contraction after 30 mins; format: functional, tissue-based; conditions: Cavia porcellus, 0.5 h
# [16] = Relaxant activity in potassium depolarized guinea pig ileum longitudinal smooth muscle assessed as inhibition of calcium-induced contraction at 50 uM after 30 mins; format: functional, Cavia porcellus; set-up: scale not given: the % may be the effect or the level left
# Right cardiac atrium [17] = experiment: Negative chronotropic activity in potassium depolarized guinea pig right atrium assessed as reduction in atrial rate at 10^-6 M after 30 mins; format: functional, Cavia porcellus; set-up: scale not given: the % may be the effect or the level left
# Left cardiac atrium [18] = experiment: Negative inotropic activity in potassium depolarized guinea pig left atrium assessed as reduction in developed tension at 10^-6 M after 30 mins; format: functional, Cavia porcellus; set-up: scale not given: the % may be the effect or the level left
# Left cardiac atrium [19] = experiment: Negative inotropic activity in potassium depolarized guinea pig left atrium assessed as reduction in developed tension at 10^-5 M; format: functional, Cavia porcellus; set-up: scale not given: the % may be the effect or the level left
# Left cardiac atrium [20] = experiment: Negative inotropic activity in potassium depolarized guinea pig left atrium assessed as reduction in developed tension; format: functional; conditions: Cavia porcellus; method in brief: as §1
# Aorta [21] = experiment: Vasorelaxant activity in potassium depolarized guinea pig aorta assessed as relaxation of calcium-induced contraction; format: functional, tissue-based; conditions: Cavia porcellus; method in brief: as §2
# Aorta [22] = experiment: Vasorelaxant activity in potassium depolarized guinea pig aorta assessed as inhibition of calcium-induced contraction at 10^-6 M; format: functional, Cavia porcellus; set-up: scale not given: the % may be the effect or the level left
# Method in brief: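 Guinea pig aortic strips depolarized with 80 mM K+, then contracted by calcium addition. The read-out is percent inhibition of the calcium-induced contraction, expressed as percent change from control, with n = 3–5.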
compound,measurement,setting,value
CC1=CSC(OCC2CCCCC2)(c2ccccc2)c2noc(=O)n21 (stereo not given),EC50,Left cardiac atrium [1],870 nM
same,Activity,Right cardiac atrium [2],2%
same,Activity,Left cardiac atrium [3],56%
same,Activity,Aorta [4],14%
O=c1onc2n1-c1ccccc1SC2(O)c1ccccc1 (stereo not given),EC50,Left cardiac atrium [1],1290 nM
same,Activity,Aorta [4],21%
same,Activity,Right cardiac atrium [5],10%
same,Activity,Left cardiac atrium [6],97%
CCOC1(c2ccccc2OC)SC=C(C)n2c1noc2=O (stereo not given),Activity,Left cardiac atrium [7],85%
same,EC50,Left cardiac atrium [1],140 nM
same,Activity,Aorta [4],28%
same,Activity,Right cardiac atrium [8],29%
CC1=CSC(OCC(F)(F)F)(c2ccc(Br)cc2)c2noc(=O)n21 (stereo not given),IC50,Cytochrome P450 1A2,5000 nM
same,Stability,Liver microsome,Stable
same,IC50,Cytochrome P450 2C19,1000 nM
same,IC50,Cytochrome P450 3A4 [9],> 20000 nM
same,microsomal CLint at 1 µM,in vitro,< 7 µL/min/mg
same,half-life at 1 µM,[10],> 250 min
same,IC50,Cytochrome P450 2C9,6600 nM
same,IC50,Cytochrome P450 2D6,7100 nM
same,IC50,Cytochrome P450 3A4 [11],> 20000 nM
COc1cccc(C2(O)SC=C(C)n3c2noc3=O)c1 (stereo not given),Activity,Aorta [12],10%
same,EC50,Left cardiac atrium [1],490 nM
same,Activity,Right cardiac atrium [5],16%
same,Activity,Left cardiac atrium [6],86%
COc1cccc(C2(OCC(F)(F)F)SC=C(C)n3c2noc3=O)c1 (stereo not given),Activity,[13],95%
same,EC50,Left cardiac atrium [1],320 nM
same,Activity,Right cardiac atrium [2],9%
same,Activity,Left cardiac atrium [14],72%
same,Activity,Aorta [4],40%
same,IC50,[15],12400 nM
CC1=CSC(OC(C)C)(c2ccccc2)c2noc(=O)n21 (stereo not given),Activity,[16],97%
same,Activity,Right cardiac atrium [17],25%
same,EC50,Left cardiac atrium [1],1190 nM
same,Activity,Left cardiac atrium [3],82%
same,Activity,Aorta [4],39%
same,IC50,[15],4820 nM
CCOC1(c2ccc(OC)cc2)Sc2ccccc2-n2c1noc2=O (stereo not given),IC50,Cytochrome P450 1A2,> 20000 nM
same,Stability,Liver microsome,Stable
same,IC50,Cytochrome P450 2C19,3600 nM
same,IC50,Cytochrome P450 3A4 [9],> 20000 nM
same,EC50,Left cardiac atrium [1],230 nM
same,Activity,Right cardiac atrium [2],19%
same,microsomal CLint at 1 µM,in vitro,135 µL/min/mg
same,Activity,Left cardiac atrium [14],73%
same,half-life at 1 µM,[10],13 min
same,Activity,Aorta [4],11%
same,IC50,Cytochrome P450 2C9,11800 nM
same,IC50,Cytochrome P450 2D6,> 20000 nM
same,IC50,Cytochrome P450 3A4 [11],> 20000 nM
COc1cccc(C2(OCC3CCCCC3)SC=C(C)n3c2noc3=O)c1 (stereo not given),EC50,Left cardiac atrium [1],650 nM
same,Activity,Aorta [4],20%
same,Activity,Right cardiac atrium [5],4%
same,Activity,Left cardiac atrium [6],83%
COc1ccccc1C1(O)SC=C(C)n2c1noc2=O (stereo not given),EC50,Left cardiac atrium [1],930 nM
same,Activity,Aorta [4],25%
same,Activity,Left cardiac atrium [6],94%
same,Activity,Right cardiac atrium [8],11%
O=c1onc2n1-c1ccccc1SC2(OCC(F)(F)F)c1ccccc1 (stereo not given),Activity,[13],75%
same,EC50,Left cardiac atrium [1],390 nM
same,Activity,Right cardiac atrium [2],13%
same,Activity,Aorta [4],6%
same,IC50,[15],14500 nM
same,Activity,Left cardiac atrium [6],75%
CC1=CSC(OCC(F)(F)F)(c2ccccc2)c2noc(=O)n21 (stereo not given),IC50,Cytochrome P450 1A2,> 20000 nM
same,Stability,Liver microsome,Stable
same,Activity,Left cardiac atrium [7],79%
same,Activity,[13],95%
same,IC50,Cytochrome P450 2C19,2400 nM
same,IC50,Cytochrome P450 3A4 [9],> 20000 nM
same,EC50,Left cardiac atrium [1],140 nM
same,Activity,Right cardiac atrium [2],6%
same,Activity,Aorta [4],28%
same,IC50,Cytochrome P450 2C9,18400 nM
same,IC50,Cytochrome P450 2D6,16500 nM
same,IC50,[15],9820 nM
same,IC50,Cytochrome P450 3A4 [11],> 20000 nM
COc1ccc(C2(O)Sc3ccccc3-n3c2noc3=O)cc1 (stereo not given),Activity,Left cardiac atrium [18],95%
same,Activity,Aorta [12],19%
same,EC50,Left cardiac atrium [1],100 nM
same,Activity,Right cardiac atrium [5],26%
COc1ccc(CCN(C)CCCC(C#N)(c2ccc(OC)c(OC)c2)C(C)C)cc1OC (stereo not given),Activity,Left cardiac atrium [19],84%
same,EC50,Left cardiac atrium [20],610 nM
same,IC50,Aorta [21],380 nM
same,Activity,Aorta [22],95%
